According to ChEMBL document CHEMBL3352791, “Thioaryl naphthylmethanone oxime ether analogs as novel anticancer agents” (J Med Chem, 2014):
Active and inactive are the calls of the source. The rule behind the calls is not given here.

Key:
[1] = Safety index, ratio of IC50 for human MCF10A cells to EC50 for human DLD1 cells; type: toxicity, cell-based, MCF-10A; conditions: MCF10A cells versus DLD1 cells, read-out: Ratio IC50/EC50
Summary of the method: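 Safety index is the IC50 in the normal cells divided by the EC50 in the cancer cells. Both values come from MTT assays: cells in DMEM with 10% FBS, serum-starved 4 h, then exposed to compound across a 100nM-50µM dose range with 0.1% DMSO as vehicle control.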

MDA-MB-231 [2] = assay: Cell cycle arrest in human […] cells assessed as accumulation at G1 phase at 2.5 uM by propidium iodide staining by FACS analysis (reference value: 63.74%); type: functional
MDA-MB-231 [3] = assay: Cell cycle arrest in human […] cells assessed as accumulation at G1 phase at 5 uM by propidium iodide staining by FACS analysis (reference value: 63.74%); type: functional
MDA-MB-231 [4] = assay: Cell cycle arrest in human […] cells assessed as accumulation at subG1 phase at 5 uM by propidium iodide staining by FACS analysis (reference value: 0.3%); type: functional
Mus musculus = assay: Toxicity in human MCF7 cells xenografted in NIH-3 mouse assessed as changed in body weight at 16 mg/kg, po for 29 days relative to control; type: organism-based; set-up: dose 16 mg/kg, route oral; conditions: in vivo, 696 h
[5] = molecular target: Platelet-derived growth factor receptor beta (Homo sapiens) (UniProt P09619); assay: Inhibition of PDGFRbeta (unknown origin) at 10 uM
Chain of Platelet-derived growth factor receptor beta (Homo sapiens) (P09619 whole entry): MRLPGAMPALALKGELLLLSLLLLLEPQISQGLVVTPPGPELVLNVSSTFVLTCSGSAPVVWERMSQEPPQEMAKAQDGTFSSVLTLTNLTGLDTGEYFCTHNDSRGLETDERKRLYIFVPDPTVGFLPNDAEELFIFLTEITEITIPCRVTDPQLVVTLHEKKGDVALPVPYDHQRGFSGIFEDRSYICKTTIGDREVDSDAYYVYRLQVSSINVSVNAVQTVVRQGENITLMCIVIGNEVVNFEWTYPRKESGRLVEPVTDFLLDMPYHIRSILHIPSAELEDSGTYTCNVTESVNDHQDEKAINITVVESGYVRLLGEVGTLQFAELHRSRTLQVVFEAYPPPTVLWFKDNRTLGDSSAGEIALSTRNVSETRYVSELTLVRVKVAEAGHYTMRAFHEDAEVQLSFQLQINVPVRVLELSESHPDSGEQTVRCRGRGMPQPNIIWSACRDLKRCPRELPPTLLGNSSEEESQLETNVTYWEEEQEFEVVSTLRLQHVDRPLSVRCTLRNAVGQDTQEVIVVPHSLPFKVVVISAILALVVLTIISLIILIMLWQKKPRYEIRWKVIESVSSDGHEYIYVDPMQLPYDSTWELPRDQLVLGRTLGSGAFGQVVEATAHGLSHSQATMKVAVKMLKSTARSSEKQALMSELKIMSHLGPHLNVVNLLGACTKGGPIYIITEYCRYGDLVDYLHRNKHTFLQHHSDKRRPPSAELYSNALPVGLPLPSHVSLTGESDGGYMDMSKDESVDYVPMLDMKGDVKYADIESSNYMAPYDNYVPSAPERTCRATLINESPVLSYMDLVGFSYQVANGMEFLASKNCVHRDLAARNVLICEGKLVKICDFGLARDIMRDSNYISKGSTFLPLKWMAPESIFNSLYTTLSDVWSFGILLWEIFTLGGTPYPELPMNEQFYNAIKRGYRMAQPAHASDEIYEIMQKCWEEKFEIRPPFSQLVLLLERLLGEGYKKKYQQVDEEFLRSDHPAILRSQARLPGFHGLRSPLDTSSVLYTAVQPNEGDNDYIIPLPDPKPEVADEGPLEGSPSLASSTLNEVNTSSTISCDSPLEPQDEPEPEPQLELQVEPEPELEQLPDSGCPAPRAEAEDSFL
Summary of the method: (§1)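 Cell-free kinase profiling was run as a standard 33P-ATP-based in vitro kinase assay.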

[6] = molecular target: Angiopoietin-1 receptor (Homo sapiens) (UniProt Q02763); assay: Inhibition of Tie2 (unknown origin) at 10 uM; summary of the method: as §1
Chain of Angiopoietin-1 receptor (Homo sapiens) (Q02763 whole entry): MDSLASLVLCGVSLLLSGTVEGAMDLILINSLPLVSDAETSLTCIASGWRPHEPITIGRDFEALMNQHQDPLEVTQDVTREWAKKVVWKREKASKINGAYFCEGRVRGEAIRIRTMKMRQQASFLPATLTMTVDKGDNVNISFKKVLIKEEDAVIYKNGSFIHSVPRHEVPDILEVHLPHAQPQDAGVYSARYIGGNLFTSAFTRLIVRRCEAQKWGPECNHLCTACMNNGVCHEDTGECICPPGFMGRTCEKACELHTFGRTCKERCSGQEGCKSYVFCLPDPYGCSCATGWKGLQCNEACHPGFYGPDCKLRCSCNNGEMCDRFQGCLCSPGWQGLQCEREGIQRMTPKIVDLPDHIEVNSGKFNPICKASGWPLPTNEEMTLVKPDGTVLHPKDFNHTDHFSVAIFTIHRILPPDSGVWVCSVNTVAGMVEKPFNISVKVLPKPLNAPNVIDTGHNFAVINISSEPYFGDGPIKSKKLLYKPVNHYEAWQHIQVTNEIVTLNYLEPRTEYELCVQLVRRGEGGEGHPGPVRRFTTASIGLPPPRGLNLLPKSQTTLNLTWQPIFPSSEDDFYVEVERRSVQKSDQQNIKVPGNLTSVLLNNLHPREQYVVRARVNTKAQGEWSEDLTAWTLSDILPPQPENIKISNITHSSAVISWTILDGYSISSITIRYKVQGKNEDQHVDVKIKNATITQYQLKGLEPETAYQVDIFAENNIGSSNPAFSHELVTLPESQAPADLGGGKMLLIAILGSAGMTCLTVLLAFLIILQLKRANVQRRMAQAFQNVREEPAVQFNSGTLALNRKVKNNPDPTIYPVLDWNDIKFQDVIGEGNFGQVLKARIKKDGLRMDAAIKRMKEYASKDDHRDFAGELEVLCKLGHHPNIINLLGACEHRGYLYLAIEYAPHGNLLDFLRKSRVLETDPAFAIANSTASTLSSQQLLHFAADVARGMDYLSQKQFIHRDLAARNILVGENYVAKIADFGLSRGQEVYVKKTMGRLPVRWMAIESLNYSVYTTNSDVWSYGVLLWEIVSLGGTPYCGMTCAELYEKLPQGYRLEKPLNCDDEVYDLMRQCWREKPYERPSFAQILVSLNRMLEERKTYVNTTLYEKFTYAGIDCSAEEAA

[7] = molecular target: cGMP-dependent 3',5'-cyclic phosphodiesterase (Homo sapiens) (UniProt O00408); assay: Inhibition of PDE2A3 (unknown origin) activity at 1 to 10 uM
Summary of the method: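 Recombinant PDE isoform activity was read by fluorescence polarization. A binding reagent complexes with the nucleotide monophosphate that the phosphodiesterase generates from cAMP/cGMP, and this raises the polarization of the labelled substrate. Reference standards were PDE1A3 10µM IBMX, PDE2A3 1nM BAY 60-7550, PDE3CAT 1µM cilostazol, PDE4CAT rolipram, PDE5CAT 0.1µM sildenafil, PDE7A […], PDE8A1 10µM BRL-50481, PDE9A1 1µM SB 36216 and PDE11A1 dipyridamole.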

MDA-MB-231 [8] = assay: Induction of apoptosis in human […] cells assessed as caspase 8 activation at 2.5 to 7.5 uM by Caspase-Glo assay; type: functional, cell-based
Summary of the method: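 Caspase-8, -9 and -3 activities measured with Caspase-Glo 8, 9 and 3 kits; mean ± SEM from three independent experiments.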

MDA-MB-231 [9] = assay: Induction of apoptosis in human […] MDA-MB-231 cells assessed as increase in Bax to Bcl2 ratio at 5 uM after 24 hrs by immunoblotting analysis; type: functional, cell-based
MDA-MB-231 [10] = assay: Inhibition of VEGF-A expression in human MDA-MB-231 cells at 1 uM after 24 hrs by qPCR analysis; type: functional, cell-based
Summary of the method: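 Gene expression was measured by qPCR in MDA-MB-231 breast cancer cells treated with 1µM compound. GAPDH served as the housekeeping internal control.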

MCF7 = assay: Inhibition of IGF1 expression in human MCF7 cells at 5 uM by ELISA; type: functional, cell-based
MDA-MB-231 [11] = assay: Inhibition of EGF expression in human MDA-MB-231 cells at 5 uM by ELISA; type: functional, cell-based
[12] = molecular target: Epidermal growth factor receptor (Homo sapiens) (UniProt P00533); assay: Inhibition of EGF-induced EGFR phosphorylation at Tyr1148 in human MDA-MB-231 cells at 1 uM by ELISA; type: cell-based
Chain of Epidermal growth factor receptor (Homo sapiens) (P00533 whole entry): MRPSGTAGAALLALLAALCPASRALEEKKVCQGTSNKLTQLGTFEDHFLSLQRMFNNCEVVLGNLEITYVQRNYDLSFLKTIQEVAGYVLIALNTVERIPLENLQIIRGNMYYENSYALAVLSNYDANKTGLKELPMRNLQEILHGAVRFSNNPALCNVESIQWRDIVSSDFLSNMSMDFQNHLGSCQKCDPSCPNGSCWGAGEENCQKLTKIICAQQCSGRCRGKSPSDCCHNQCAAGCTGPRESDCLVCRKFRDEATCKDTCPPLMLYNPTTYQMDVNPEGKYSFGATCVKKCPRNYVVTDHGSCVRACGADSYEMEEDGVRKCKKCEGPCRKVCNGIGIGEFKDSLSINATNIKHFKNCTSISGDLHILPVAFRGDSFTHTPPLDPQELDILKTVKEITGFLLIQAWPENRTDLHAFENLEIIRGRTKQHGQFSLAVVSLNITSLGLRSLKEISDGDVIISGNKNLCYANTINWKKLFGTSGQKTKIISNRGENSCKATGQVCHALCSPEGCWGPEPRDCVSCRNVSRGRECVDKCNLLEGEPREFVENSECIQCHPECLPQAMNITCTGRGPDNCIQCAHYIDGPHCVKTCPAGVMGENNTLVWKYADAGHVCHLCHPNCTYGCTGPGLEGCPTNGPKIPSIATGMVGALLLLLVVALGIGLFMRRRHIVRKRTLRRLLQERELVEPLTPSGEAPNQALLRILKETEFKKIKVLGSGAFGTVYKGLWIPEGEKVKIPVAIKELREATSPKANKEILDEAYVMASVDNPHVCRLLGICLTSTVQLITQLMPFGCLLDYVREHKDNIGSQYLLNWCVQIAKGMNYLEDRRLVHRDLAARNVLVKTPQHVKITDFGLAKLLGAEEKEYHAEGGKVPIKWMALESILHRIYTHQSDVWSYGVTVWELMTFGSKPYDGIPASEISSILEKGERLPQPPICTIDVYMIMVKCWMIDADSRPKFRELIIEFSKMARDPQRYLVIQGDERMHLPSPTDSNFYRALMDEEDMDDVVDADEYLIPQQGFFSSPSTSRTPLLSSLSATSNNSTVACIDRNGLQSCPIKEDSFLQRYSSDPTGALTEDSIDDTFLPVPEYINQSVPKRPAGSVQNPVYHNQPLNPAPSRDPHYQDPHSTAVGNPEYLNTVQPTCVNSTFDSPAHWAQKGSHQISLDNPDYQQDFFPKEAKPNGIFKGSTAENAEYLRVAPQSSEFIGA

[13] = molecular target: T1, Signal transducer and activator of transcription 1-alpha/beta (Homo sapiens) (UniProt P42224); assay: Inhibition of EGF-induced STAT1 phosphorylation in human MDA-MB-231 cells at 1 uM by ELISA; type: cell-based
T1 sequence (whole entry): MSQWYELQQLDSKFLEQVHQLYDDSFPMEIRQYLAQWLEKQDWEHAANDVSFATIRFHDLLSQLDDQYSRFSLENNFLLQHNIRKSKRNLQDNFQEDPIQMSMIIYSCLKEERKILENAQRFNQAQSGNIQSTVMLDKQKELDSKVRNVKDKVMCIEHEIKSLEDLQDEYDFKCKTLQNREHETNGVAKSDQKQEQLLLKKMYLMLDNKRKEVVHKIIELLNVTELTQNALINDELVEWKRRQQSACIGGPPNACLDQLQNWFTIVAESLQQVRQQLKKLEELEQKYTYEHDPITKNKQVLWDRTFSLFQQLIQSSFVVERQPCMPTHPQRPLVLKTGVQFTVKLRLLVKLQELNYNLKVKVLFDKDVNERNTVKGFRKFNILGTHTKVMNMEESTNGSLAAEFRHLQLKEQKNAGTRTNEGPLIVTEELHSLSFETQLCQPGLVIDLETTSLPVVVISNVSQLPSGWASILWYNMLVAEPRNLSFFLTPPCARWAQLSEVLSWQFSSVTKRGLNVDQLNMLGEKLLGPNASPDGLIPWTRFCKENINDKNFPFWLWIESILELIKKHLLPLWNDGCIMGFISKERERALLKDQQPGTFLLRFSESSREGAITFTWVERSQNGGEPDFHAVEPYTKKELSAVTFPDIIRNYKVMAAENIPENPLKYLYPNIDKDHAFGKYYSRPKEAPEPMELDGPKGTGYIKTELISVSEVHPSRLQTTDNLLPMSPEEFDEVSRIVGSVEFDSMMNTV

[14] = molecular target: Mitogen-activated protein kinase; ERK1/ERK2 (Homo sapiens) (UniProt P27361+P28482); assay: Inhibition of basal level ERK1/2 phosphorylation in human MCF7 cells at 1 uM by ELISA; type: cell-based
Chain of Mitogen-activated protein kinase; ERK1/ERK2 (Homo sapiens) (P27361 whole entry, looked up): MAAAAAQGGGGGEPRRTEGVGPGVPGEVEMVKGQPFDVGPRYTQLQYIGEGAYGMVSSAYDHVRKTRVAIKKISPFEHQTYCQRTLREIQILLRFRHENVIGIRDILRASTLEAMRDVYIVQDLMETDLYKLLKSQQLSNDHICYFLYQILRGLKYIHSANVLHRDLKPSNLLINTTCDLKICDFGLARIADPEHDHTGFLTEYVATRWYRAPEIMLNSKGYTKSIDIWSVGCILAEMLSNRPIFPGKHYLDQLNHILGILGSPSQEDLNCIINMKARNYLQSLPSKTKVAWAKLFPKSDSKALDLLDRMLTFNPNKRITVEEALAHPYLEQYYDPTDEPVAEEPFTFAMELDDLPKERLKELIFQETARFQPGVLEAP
Chain of Mitogen-activated protein kinase; ERK1/ERK2 (Homo sapiens) (P28482 whole entry, looked up): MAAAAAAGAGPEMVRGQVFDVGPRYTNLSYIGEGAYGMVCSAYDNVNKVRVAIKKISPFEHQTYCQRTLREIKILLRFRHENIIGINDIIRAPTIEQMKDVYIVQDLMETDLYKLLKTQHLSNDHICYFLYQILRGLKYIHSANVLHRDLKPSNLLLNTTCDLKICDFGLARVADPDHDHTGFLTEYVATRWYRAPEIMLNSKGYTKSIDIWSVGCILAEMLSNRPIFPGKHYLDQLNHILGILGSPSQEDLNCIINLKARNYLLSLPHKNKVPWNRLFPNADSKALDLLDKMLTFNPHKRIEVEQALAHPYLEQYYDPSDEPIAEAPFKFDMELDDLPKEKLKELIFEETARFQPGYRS

MDA-MB-231 [15] = assay: Antiinvasion activity in human MDA-MB-231 cells assessed as inhibition of EGF-induced cell invaded to matrigel coated invasion chamber at 1 uM after 24 hrs by Transwell invasion assay; type: functional, cell-based
Summary of the method: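 Transwell matrigel invasion (8 µm pore): cells at 1x10^5 cells/mL in 2% FBS medium in upper chamber; lower chamber medium with 1µM compound and EGF 100ng/ml; 24 h. Invaded cells on filter underside fixed, crystal-violet stained, counted in six random fields at 20×, dye dissolved in 0.1% SDS read at 540nm; triplicate chambers.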

[16] = molecular target: Plasminogen activator inhibitor 1 (Homo sapiens) (UniProt P05121); assay: Inhibition of EGF-induced […] PAI-1 in human MDA-MB-231 cells at 1 uM by ELISA; type: cell-based
Chain of Plasminogen activator inhibitor 1 (Homo sapiens) (P05121 whole entry): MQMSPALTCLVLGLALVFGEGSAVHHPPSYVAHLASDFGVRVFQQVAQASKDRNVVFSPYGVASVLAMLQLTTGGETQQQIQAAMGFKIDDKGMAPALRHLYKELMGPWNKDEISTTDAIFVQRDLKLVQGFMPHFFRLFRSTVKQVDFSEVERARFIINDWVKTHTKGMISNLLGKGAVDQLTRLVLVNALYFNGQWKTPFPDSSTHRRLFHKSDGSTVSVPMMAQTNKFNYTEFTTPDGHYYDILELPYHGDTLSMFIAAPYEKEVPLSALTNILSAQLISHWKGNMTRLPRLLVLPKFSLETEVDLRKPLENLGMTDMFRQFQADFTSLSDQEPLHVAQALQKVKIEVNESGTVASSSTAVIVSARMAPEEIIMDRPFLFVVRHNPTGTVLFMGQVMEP
Summary of the method: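 MDA-MB-231 cells treated at 1µM for 24 h with or without EGF. PAI-1 in conditioned medium measured by ELISA.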

MDA-MB-231 [17] = assay: Inhibition of EGF-induced cell migration in human MDA-MB-231 cells assessed as decrease in number of cells toward free space at 1 uM after 24 hrs by wound healing assay; type: functional, cell-based
Summary of the method: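 Confluent MDA-MB-231 monolayers scratch-wounded, washed and treated at 1μM in serum-free medium ± EGF (100ng/ml) for 24 h. Wound closure measured as distances in six random fields at 10×.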

SMILES	selectivity ratio [1]	Activity (MDA-MB-231 [2])	Activity (MDA-MB-231 [3])	Activity (MDA-MB-231 [4])	Activity (Mus musculus)	inhibition [5]	inhibition [6]	inhibition [7]	Activity (MDA-MB-231 [8])	Activity (MDA-MB-231 [9])	inhibition (MDA-MB-231 [10])	inhibition (MCF7)	inhibition (MDA-MB-231 [11])	inhibition [12]	inhibition [13]	inhibition [14]	inhibition (MDA-MB-231 [15])	inhibition [16]	inhibition (MDA-MB-231 [17])
CCN(CC)CCO/N=C(\c1ccc(SC)cc1)c1cccc2ccccc12.O=C(O)C(=O)O	1.2	80.13%	88%	0.9%	Non-toxic	–	–	–	–	–	–	–	–	–	–	–	–	–	–
CCN(CC)CCO/N=C(\c1ccc(SC)cc1)c1cccc2ccccc12	–	–	–	–	–	inactive	inactive	inactive	Active	Active	Active	inactive	Active	Active	inactive	Active	Active	Active	Active
